For test [1], the target named is Epidermal growth factor receptor (Homo sapiens, UniProt P00533). The experiment in a line: Inhibition of Epidermal growth factor receptor autophosphorylation in A431 cells. The test is classed as cell-based, A-431. Put shortly: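 A431 cells, starved overnight in serum-free medium, were exposed to compound for 2 h and then stimulated with 100 ng/mL EGF for 10 min. Cells were extracted in lysis buffer (Hepes pH 7.5, 1% Triton), and EGFR tyrosine autophosphorylation was read by immunoblotting.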
Epidermal growth factor receptor, sequence (P00533 whole entry): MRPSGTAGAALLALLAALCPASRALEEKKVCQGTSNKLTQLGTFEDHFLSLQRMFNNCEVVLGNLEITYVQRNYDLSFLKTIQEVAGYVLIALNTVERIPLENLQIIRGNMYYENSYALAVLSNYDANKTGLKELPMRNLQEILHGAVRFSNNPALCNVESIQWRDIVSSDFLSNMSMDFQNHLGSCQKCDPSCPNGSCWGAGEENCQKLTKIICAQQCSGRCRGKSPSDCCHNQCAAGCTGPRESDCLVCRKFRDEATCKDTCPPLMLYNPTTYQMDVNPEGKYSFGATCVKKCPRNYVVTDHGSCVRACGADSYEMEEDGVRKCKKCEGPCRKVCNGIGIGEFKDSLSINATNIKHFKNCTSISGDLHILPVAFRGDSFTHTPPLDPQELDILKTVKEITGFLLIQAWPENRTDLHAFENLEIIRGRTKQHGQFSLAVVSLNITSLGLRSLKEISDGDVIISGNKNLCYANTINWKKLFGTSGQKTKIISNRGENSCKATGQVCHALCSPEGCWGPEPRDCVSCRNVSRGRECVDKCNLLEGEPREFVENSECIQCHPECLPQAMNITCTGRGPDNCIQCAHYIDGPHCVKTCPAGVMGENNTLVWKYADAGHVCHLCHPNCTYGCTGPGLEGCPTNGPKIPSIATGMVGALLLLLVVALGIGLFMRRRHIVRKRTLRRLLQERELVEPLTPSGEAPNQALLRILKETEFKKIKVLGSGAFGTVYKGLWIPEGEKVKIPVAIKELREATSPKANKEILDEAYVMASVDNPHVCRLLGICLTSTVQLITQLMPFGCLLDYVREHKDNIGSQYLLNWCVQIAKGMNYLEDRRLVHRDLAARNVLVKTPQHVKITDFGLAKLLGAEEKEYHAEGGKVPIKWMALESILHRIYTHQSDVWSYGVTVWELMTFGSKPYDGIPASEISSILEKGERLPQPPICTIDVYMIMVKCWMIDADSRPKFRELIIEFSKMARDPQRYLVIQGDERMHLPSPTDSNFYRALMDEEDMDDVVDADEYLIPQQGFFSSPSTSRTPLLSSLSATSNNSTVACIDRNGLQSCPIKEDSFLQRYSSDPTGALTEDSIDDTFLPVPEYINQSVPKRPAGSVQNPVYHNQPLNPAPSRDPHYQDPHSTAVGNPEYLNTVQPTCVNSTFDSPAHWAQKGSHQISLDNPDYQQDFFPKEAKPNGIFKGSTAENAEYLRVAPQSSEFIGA

For test [2], the target named is Fibroblast growth factor receptor 1 (Homo sapiens, UniProt P11362). Put plainly: Inhibition of Fibroblast growth factor receptor 1 autophosphorylation in PAE cells. The test is classed as cell-based, Sus scrofa.
Fibroblast growth factor receptor 1, sequence (P11362 whole entry): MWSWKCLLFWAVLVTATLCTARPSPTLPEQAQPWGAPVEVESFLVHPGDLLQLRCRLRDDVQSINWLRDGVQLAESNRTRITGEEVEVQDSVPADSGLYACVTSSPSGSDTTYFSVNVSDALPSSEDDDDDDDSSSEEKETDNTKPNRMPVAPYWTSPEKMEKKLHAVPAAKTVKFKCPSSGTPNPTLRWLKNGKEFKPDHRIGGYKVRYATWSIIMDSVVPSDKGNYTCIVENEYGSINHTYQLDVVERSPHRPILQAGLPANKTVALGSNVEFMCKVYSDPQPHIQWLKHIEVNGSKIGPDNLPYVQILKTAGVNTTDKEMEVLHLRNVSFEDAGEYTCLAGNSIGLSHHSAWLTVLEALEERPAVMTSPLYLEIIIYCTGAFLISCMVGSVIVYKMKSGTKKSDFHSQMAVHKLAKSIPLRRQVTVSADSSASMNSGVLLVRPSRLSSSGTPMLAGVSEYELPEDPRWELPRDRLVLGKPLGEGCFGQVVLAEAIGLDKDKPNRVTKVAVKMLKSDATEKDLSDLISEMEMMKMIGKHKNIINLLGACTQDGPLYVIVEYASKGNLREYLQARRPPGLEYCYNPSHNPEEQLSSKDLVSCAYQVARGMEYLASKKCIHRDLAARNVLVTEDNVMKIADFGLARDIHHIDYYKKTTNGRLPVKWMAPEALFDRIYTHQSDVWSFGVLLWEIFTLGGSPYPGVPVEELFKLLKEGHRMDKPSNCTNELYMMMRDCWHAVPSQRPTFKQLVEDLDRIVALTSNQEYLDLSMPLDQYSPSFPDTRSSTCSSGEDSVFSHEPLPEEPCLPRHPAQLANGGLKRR
For test [3], the target named is T1, Beta-adrenergic receptor kinase 1 (Homo sapiens, UniProt P25098).
T1 sequence (P25098 whole entry): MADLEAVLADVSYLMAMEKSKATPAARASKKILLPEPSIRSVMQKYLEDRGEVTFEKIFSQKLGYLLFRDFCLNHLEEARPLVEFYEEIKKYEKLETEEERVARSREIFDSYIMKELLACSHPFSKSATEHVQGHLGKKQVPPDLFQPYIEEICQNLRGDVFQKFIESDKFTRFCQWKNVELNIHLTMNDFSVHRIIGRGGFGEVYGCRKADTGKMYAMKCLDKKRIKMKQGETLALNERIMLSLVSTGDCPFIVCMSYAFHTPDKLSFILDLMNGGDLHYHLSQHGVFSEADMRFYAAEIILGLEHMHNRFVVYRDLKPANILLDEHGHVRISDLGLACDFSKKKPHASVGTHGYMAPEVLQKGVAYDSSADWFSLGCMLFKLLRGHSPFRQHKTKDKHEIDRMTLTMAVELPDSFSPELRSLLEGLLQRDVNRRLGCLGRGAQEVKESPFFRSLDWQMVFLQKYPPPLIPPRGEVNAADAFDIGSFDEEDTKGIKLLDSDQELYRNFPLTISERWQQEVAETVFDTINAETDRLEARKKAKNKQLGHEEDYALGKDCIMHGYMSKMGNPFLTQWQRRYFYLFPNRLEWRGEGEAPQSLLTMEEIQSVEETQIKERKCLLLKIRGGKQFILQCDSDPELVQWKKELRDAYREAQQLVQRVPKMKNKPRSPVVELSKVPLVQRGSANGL
Put plainly: Inhibition of G-protein coupled receptor kinase 2 (GRK2) in vitro phosphorylation. Summed up:
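GRK2 was assayed in vitro using lysates of GRK2-overexpressing 293 cells as the kinase source. Rhodopsin purified from bovine rod outer segments served as substrate.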

The target of test [4] is Platelet-derived growth factor receptor alpha (Homo sapiens, UniProt P16234). The experiment in a line: Inhibition of Platelet-derived growth factor receptor alpha autophosphorylation in PAE cells. The test is classed as cell-based, Sus scrofa. Put shortly: (§1)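 Porcine aortic endothelial cells expressing human PDGF α- or β-receptor were used. Receptor autophosphorylation in the intact cells was read by immunoblotting.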
Platelet-derived growth factor receptor alpha, sequence (P16234 whole entry): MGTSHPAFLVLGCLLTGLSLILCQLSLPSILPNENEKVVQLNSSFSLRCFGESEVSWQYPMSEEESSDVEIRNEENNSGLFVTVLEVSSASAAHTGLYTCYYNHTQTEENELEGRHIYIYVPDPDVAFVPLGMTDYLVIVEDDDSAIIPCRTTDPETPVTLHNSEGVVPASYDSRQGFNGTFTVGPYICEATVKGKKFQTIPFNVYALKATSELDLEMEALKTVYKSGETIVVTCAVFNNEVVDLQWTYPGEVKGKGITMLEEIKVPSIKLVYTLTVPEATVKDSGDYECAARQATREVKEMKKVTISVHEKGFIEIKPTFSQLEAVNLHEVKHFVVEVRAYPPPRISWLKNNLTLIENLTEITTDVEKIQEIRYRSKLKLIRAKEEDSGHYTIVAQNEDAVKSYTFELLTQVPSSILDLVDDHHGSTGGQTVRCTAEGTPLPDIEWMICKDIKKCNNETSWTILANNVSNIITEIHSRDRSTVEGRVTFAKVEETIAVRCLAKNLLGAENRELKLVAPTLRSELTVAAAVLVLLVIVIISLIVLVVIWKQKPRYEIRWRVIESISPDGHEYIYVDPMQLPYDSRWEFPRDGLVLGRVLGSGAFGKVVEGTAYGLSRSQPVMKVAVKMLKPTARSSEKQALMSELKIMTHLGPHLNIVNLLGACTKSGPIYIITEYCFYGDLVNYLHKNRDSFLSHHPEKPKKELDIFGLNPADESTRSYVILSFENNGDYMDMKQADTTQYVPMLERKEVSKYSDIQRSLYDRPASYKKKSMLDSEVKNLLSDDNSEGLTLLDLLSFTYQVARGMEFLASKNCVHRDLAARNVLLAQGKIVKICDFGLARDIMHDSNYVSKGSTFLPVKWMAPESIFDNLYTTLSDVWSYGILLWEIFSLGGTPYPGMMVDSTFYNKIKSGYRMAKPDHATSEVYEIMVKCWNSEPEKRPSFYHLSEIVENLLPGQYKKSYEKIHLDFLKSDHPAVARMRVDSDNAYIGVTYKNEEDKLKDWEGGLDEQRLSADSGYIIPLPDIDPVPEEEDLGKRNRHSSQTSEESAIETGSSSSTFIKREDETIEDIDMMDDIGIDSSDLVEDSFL

Test [5] has as its target T2, Platelet-derived growth factor receptor beta (Homo sapiens, UniProt P09619). The experiment in a line: Inhibition of Platelet-derived growth factor receptor beta autophosphorylation in PAE cells. It is filed as cell-based, Sus scrofa. Summed up: as §1
In test [6] the target is T2, Platelet-derived growth factor receptor beta. Put plainly: Inhibition of Platelet-derived growth factor receptor beta kinase activity in Sf9-expressed GST-fusion protein. Summed up:
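A constitutively active GST fusion of the PDGFβ-receptor cytoplasmic domain was expressed in Sf9 cells. The isolated fusion protein was tested in an in vitro autophosphorylation assay at 10 µM ATP.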

For test [7] the target is unchanged. Put plainly: Inhibition of purified Platelet-derived growth factor receptor beta kinase activity. Summed up:
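PDGFβ-receptor kinase was purified from membranes of a receptor-overexpressing cell line. Inhibition was tested in an in vitro autophosphorylation assay at 10 µM ATP.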

The nature of test [8]: Inhibition of Protein kinase C isoforms epsilon and iota in vitro phosphorylation. Summed up:
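RGS-His6-tagged PKC isoforms were expressed transiently in COS-7 cells and purified from lysate on Ni-NTA, with imidazole elution. Reactions ran 10 min at 30 °C, and phosphocellulose-bound radioactivity was counted.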

Test [9] concerns the target Platelet-derived growth factor receptor (Homo sapiens, UniProt P09619+P16234). Put plainly: Antitumor activity measured by the inhibition of platelet-derived growth factor receptor autophosphorylation in intact Swiss 3T3 cells. The test is classed as cell-based. Summed up: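 Quiescent Swiss 3T3 fibroblasts moved to serum-free DMEM and exposed to compound in DMSO (final 1%) for 2 h. They were then stimulated with 100 ng/mL human recombinant PDGF-BB for 10 min at room temperature and lysed. Autophosphorylation was read by immunoblotting. Four to eight concentrations were tested across 2 orders of magnitude, and IC50 came from curve fitting over three independent experiments.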

Test [10] has as its target T3, Protein kinase C epsilon type (Homo sapiens, UniProt Q02156).
T3 sequence (Q02156 whole entry): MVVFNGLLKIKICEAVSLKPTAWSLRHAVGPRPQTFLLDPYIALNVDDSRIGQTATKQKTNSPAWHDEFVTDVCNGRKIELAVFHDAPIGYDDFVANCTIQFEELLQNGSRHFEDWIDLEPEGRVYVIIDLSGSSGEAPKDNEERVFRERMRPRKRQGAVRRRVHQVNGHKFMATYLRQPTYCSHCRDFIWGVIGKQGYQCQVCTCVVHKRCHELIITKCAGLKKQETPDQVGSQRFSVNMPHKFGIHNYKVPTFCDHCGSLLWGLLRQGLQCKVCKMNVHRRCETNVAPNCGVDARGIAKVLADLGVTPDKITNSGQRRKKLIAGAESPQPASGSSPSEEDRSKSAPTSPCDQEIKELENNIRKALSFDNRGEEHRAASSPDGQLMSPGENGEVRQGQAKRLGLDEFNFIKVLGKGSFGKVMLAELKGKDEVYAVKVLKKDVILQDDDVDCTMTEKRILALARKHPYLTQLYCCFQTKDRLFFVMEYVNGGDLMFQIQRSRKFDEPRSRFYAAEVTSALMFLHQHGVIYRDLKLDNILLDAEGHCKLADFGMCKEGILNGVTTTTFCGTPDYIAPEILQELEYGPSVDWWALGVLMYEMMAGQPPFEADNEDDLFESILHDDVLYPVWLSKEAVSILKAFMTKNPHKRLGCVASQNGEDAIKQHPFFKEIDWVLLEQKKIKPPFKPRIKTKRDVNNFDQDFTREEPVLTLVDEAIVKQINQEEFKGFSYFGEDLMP
Put plainly: Inhibition of His-tagged Protein kinase C epsilon over-expressed in COS7 cells. It is filed as cell-based, COS-7. Put shortly: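 RGS-His6-tagged PKC was transiently expressed in COS-7 cells, purified on Ni-NTA agarose and eluted with 500 mM imidazole. Reactions ran 10 min at 30 °C; phosphocellulose binding and scintillation counting gave the read-out.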

The target of test [11] is Proto-oncogene tyrosine-protein kinase Src (Homo sapiens, UniProt P12931). The experiment in a line: Inhibition of Src protein tyrosine kinase. Put shortly: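 Src-dependent tyrosine phosphorylation was measured in intact src-transformed NIH3T3 fibroblasts, with immunoblot read-out.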
Proto-oncogene tyrosine-protein kinase Src, sequence (P12931 2-536 limits assumed): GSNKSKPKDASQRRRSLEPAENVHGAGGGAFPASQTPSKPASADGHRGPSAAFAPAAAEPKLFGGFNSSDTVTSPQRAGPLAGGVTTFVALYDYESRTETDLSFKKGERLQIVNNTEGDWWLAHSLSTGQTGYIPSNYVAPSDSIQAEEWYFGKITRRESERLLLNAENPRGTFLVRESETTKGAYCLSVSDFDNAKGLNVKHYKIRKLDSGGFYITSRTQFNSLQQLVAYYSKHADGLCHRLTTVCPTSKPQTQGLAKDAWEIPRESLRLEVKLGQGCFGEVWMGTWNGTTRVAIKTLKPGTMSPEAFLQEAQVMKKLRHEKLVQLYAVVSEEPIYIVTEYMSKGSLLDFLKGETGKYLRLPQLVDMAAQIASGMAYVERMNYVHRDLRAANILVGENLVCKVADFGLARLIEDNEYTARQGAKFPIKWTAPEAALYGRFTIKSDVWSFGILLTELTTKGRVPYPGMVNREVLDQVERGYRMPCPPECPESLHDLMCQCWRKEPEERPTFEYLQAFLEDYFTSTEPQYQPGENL

T2 sequence (P09619 whole entry, the tested form may be a part): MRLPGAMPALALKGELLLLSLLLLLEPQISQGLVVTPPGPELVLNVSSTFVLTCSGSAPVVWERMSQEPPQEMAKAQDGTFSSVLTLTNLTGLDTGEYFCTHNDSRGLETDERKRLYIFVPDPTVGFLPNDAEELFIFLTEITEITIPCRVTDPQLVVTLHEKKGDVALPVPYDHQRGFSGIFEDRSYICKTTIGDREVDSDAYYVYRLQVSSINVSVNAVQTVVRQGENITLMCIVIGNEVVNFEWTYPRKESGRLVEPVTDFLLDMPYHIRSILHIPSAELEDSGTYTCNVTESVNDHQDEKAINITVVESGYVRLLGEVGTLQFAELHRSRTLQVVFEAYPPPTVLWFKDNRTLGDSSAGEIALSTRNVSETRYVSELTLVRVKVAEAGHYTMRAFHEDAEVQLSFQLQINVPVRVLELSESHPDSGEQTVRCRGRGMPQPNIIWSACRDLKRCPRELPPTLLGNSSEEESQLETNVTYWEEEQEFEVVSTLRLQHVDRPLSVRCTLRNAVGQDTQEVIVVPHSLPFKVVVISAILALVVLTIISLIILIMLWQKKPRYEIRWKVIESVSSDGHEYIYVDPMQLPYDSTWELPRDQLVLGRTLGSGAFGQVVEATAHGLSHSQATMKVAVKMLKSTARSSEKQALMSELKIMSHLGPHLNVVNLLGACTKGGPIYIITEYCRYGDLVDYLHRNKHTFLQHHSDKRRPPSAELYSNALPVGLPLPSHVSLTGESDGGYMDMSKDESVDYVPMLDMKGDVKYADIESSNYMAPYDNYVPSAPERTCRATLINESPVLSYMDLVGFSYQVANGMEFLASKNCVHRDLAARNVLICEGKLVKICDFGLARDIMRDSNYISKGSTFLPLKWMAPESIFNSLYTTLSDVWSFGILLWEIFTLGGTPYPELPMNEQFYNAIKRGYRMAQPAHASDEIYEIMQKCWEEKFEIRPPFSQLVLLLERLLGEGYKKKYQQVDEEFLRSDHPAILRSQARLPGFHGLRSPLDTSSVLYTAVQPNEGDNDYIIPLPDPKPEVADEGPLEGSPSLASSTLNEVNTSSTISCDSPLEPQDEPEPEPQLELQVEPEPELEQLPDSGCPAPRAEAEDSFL

With `CN(C)CC(=O)Oc1ccc2[nH]c(C(=O)c3cc4ccccc4[nH]3)cc2c1`, the IC50 in test [1] was greater than 30000 nM; in [2], greater than 10000 nM; in test [3], greater than 100000 nM; in test [4] it was 100 nM; in test [5], 100 nM; in test [6], 1300 nM. The IC50 in test [7] was 100 nM; in [8], 15100 nM; in [9], 100 nM; in [10] it was 30000 nM; in test [11] it was greater than 30000 nM.

As for `COCC(=O)Oc1ccc2[nH]c(C(=O)c3cc4ccccc4[nH]3)cc2c1`, the IC50 is greater than 30000 nM in test [1]; greater than 10000 nM in [2]; greater than 100000 nM in [3]; 300 nM in [4]; 100 nM in test [5]; 4200 nM in test [6]. Moreover, the IC50 in test [7] was 20 nM; in [8], 20400 nM; in test [9] it was 200 nM; in [10], greater than 100000 nM; in test [11], greater than 30000 nM.

As usually defined, the IC50 is the midpoint of a concentration-inhibition curve. A high value points to weaker potency.
